{"data": "Results pooled from the literature", "BCHE": "Cholinesterase (BCHE, Homo sapiens, UniProt P06276)", "CYSLTR1": "Cysteinyl leukotriene receptor 1 (CYSLTR1, Homo sapiens, UniProt Q9Y271)"}
{"Structure (SMILES)": "C#Cc1n[nH]c2c(-c3cn([C@@H](C)c4ccccc4)c(=O)[nH]c3=O)cc(F)cc12", "target": "Fibroblast growth factor receptor 1 (FGFR1, Homo sapiens, UniProt P11362, V561M)", "test": "enzyme activity, inhibitor", "conditions": "0.1 µM", "inhibition [%]": -4.7}
{"Structure (SMILES)": "C=CCn1c2cc(OC(=O)CCCCN3CCN(Cc4cccc(C(F)(F)F)c4)CC3)ccc2c2ccnc(C)c21", "target": "BCHE", "test": "enzyme activity, inhibitor, Ellman", "conditions": "1 µM", "inhibition [%]": 40.2}
{"Structure (SMILES)": "CN(CCN1CCC(OC(=O)Nc2ccccc2-c2ccccc2)CC1)C(=O)c1ccc(CN2CCC(C(N)=O)CC2)cc1", "target": "CYSLTR1", "test": "ligand displacement, radioligand", "conditions": "1 µM", "inhibition [%]": -13}
{"Structure (SMILES)": "COc1ccc(S(=O)(=O)N2CCCCC2)cc1C", "target": "Melanocortin receptor 4 (MC4R, Homo sapiens, UniProt P32245)", "test": "ligand displacement, radioligand", "conditions": "10 µM", "inhibition [%]": "< 30"}
{"Structure (SMILES)": "Cn1cc(-c2cccc(N3CCc4c(sc5c4CC(C)(C)C5)C3=O)c2CO)cc(Nc2ccncn2)c1=O", "target": "Tyrosine-protein kinase Fgr (FGR, Homo sapiens, UniProt P09769)", "test": "enzyme activity, inhibitor", "conditions": "1 µM", "inhibition [%]": 53}
{"Structure (SMILES)": "COCc1c(-c2cc3cc(C)cc(OC)c3s2)c2c(N)ncnn2c1CN1CCNC(=O)C1", "target": "Interferon-induced, double-stranded RNA-activated protein kinase (EIF2AK2, Homo sapiens, UniProt P19525)", "test": "cell-free assay, competition with immobilised ligand", "conditions": "1 µM", "inhibition [%]": 97.3}
{"Structure (SMILES)": "COc1ccc2c(c1)[nH]c1c(C)nccc12", "target": "DNA dC->dU-editing enzyme APOBEC-3B (Homo sapiens, UniProt Q9UH17)", "test": "enzyme activity, inhibitor, fluorescence", "conditions": "100 µM", "inhibition [%]": 53.6}
{"Structure (SMILES)": "C=CCn1c2cc(OC(=O)CCCCN3CCN(Cc4ccccc4)CC3)ccc2c2ccnc(C)c21", "target": "BCHE", "test": "enzyme activity, inhibitor, Ellman", "conditions": "1 µM", "inhibition [%]": 38.5}
{"Structure (SMILES)": "C#Cc1n[nH]c2c(-c3cn([C@@H](C)c4ccccn4)c(=O)[nH]c3=O)cc(F)cc12", "target": "Fibroblast growth factor receptor 1 (FGFR1, Homo sapiens, UniProt P11362)", "test": "enzyme activity, inhibitor", "conditions": "0.1 µM", "inhibition [%]": 5.4}
{"Structure (SMILES)": "C=CCn1c2cc(OC(=O)CCCCN3CCN(Cc4cccc(F)c4)CC3)ccc2c2ccnc(C)c21", "target": "BCHE", "test": "enzyme activity, inhibitor, Ellman", "conditions": "1 µM", "inhibition [%]": 17.3}
{"Structure (SMILES)": "O=C(Nc1cccnn1)N1CCN([C@@H]2CCOc3cc(C(F)(F)F)ccc32)CC1", "target": "CYSLTR1", "test": "ligand displacement", "conditions": "20 µM", "inhibition [%]": 6}
{"Structure (SMILES)": "COc1ccc2c(c1)[nH]c1c(C)nccc12", "target": "BCHE", "test": "enzyme activity, inhibitor, Ellman", "conditions": "1 µM", "inhibition [%]": 25.7}
{"Structure (SMILES)": "CC(C)N1CCC[C@H]1CNC(=O)c1cn(C2CCCC2)c(=O)c2c1c1ccccc1n2C", "target": "CYSLTR1", "test": "ligand displacement, radioligand", "conditions": "10 µM", "inhibition [%]": 22}
